The source made the active and inactive calls. The rule behind the calls is not given here.
Columns and labels:
A-375 [1] = experiment: Inhibition of PDK in human A375 cells assessed as reduction lactate formation at 2.5 to 5 uM after 4 hrs by Nova Bio-profile Flex analyzer; assay type: cell-based; conditions: dose 2.5-5 µM
In short: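 A375 cells seeded at 2.5 × 10⁵/well in 24-well plates and cultured overnight. Treated 4 h at 37 °C. Medium collected and centrifuged 4 min at 12000 rpm for lactate determination.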

A-375 [2] = experiment: Induction of apoptosis in human A375 cells assessed as late apoptotic cells at 5 uM after 36 hrs by annexinV-FITC/propidium iodide staining based flow cytometric analysis (reference value: 1.02%); assay type: functional
A-375 [3] = experiment: Induction of apoptosis in human A375 cells assessed as viable cells at 1 uM after 36 hrs by annexinV-FITC/propidium iodide staining based flow cytometric analysis (reference value: 94.15%); assay type: functional; conditions: read-out: Activity
A-375 [4] = experiment: Induction of cell cycle arrest in human A375 cells assessed as accumulation at G2 phase at 1 uM after 24 hrs by propidium iodide staining based flow cytometric analysis (reference value: 10.02%); assay type: functional
A-375 [5] = experiment: Induction of cell cycle arrest in human A375 cells assessed as accumulation at G1 phase at 5 uM after 24 hrs by propidium iodide staining based flow cytometric analysis (reference value: 52.65%); assay type: functional
A-375 [6] = experiment: Induction of apoptosis in human A375 cells assessed as late apoptotic cells at 5 uM after 12 hrs by annexinV-FITC/propidium iodide staining based flow cytometric analysis (reference value: 0.63%); assay type: functional
A-375 [7] = experiment: Induction of cell cycle arrest in human A375 cells assessed as accumulation at G2 phase at 2.5 uM after 24 hrs by propidium iodide staining based flow cytometric analysis (reference value: 10.02%); assay type: functional
A-375 [8] = experiment: Induction of apoptosis in human A375 cells assessed as viable cells at 2.5 uM after 36 hrs by annexinV-FITC/propidium iodide staining based flow cytometric analysis (reference value: 94.15%); assay type: functional; conditions: read-out: Activity
MCF7 [9] = experiment: Antiproliferative activity against human MCF7 cells assessed as growth inhibition at 1 uM after 72 hrs by MTT assay relative to control; assay type: functional; conditions: read-out: GI
In short: (§1)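 Single-concentration MTT screen on MCF-7 and A549 cells grown in DMEM + 10% FBS. Cells at 3000–6000/well, cultured overnight, then given compound in buffer with 1% DMSO for 72 h. MTT (0.5 mg/mL) added for 4 h, formazan dissolved in DMSO, A570 read. Percent inhibition reported as the average ± S.D. of three independent measurements.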

A-375 [10] = experiment: Induction of mitochondrial membrane depolarization in human A375 cells at 2 to 10 uM after 4 hrs by TMRM staining based confocal microscopic analysis; assay type: functional, cell-based; conditions: dose 2-10 µM
In short: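 A375 cells seeded at 4 x 10⁴ cells/mL and grown overnight at 37 °C. Treated 4 h at 37 °C. TMRM in fresh medium added for 15 min at 37 °C. Cells washed 3 times with cool PBS and imaged by laser scanning confocal microscopy.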

A-375 [11] = experiment: Inhibition of PDK in human A375 cells assessed as reduction in phosphorylation of PDC E1alpha at ser293 residues at 2.5 to 5 uM after 24 hrs by Western blot analysis; assay type: cell-based; conditions: dose 2.5-5 µM
In short: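 A375 cells in 6-well plates, treated 24 h. Lysed 15 min and spun 12000 rpm at 4 °C for 15 min. Protein equalized by BCA and denatured in SDS buffer at 100 °C for 8 min. Run on SDS-PAGE, transferred to nitrocellulose, blocked in 5% milk 2 h, primary antibody overnight, HRP anti-rabbit IgG 2 h, ECL detection.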

A-375 [12] = experiment: Induction of cell cycle arrest in human A375 cells assessed as accumulation at G2 phase at 5 uM after 24 hrs by propidium iodide staining based flow cytometric analysis (reference value: 10.02%); assay type: functional
A549 [13] = experiment: Antiproliferative activity against human A549 cells assessed as growth inhibition at 10 uM after 72 hrs by MTT assay relative to control; assay type: functional; conditions: read-out: GI; in short: as §1
[14] = Toxicity in mouse xenografted with human A375 cells assessed as reduction in body weight at 5 mg/kg, im administered once per three days for 21 days; assay type: organism-based; conditions: in vivo, 504 h, time 21 day
In short: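 A375 cells at 80% confluence harvested with trypsin/EDTA, resuspended in serum-free DMEM, and injected subcutaneously into the right flank. Tumours visible at 7 days. Mice randomized to vehicle or 5 mg/kg (n = 4/group), dosed intramuscularly once every three days. Body weight followed over 21 days.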

A-375 [15] = experiment: Induction of cell cycle arrest in human A375 cells assessed as accumulation at G1 phase after 24 hrs by propidium iodide staining based flow cytometric analysis; assay type: functional; conditions: dose 1-5 µM
A-375 [16] = experiment: Induction of ROS generation in human A375 cells at 1 to 5 uM after 4 hrs by DCFH-DA staining based assay; assay type: functional, cell-based; conditions: dose 1-5 µM
In short: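 ROS assay. A375 cells loaded with diluted DCFH-DA for 45 min at 37 °C, washed three times with PBS, then treated with compound at 37 °C for 4 h. Fluorescence read on a microplate reader at Ex/Em 485/535 nm.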

L02 = experiment: Cytotoxicity against human L02 cells assessed as reduction in cell viability after 72 hrs by MTT assay; assay type: cell-based; conditions: Homo sapiens, L02, 72 h; read-out: IC50
In short: (§2)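 MTT viability assay. Cancer lines seeded at 3000–6000 cells/well and L02 at 7000 cells/well, cultured overnight, then exposed to a full dose range for 72 h. MTT (0.5 mg/mL) added for 4 h, supernatant removed, formazan dissolved in DMSO, absorbance read at 570 nm. IC50 taken as the mean of three independent experiments. Cells grown in DMEM + 10% FBS, 37 °C, 5% CO2.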

MCF7 [17] = experiment: Antiproliferative activity against human MCF7 cells assessed as growth inhibition after 72 hrs by MTT assay; assay type: functional, cell-based; conditions: Homo sapiens, MCF7, 72 h; read-out: IC50; in short: as §2
A549 [18] = experiment: Antiproliferative activity against human A549 cells assessed as growth inhibition at 1 uM after 72 hrs by MTT assay relative to control; assay type: functional; conditions: read-out: GI; in short: as §1
A-375 [19] = experiment: Antiproliferative activity against human A375 cells assessed as growth inhibition after 72 hrs by MTT assay; assay type: functional, cell-based; conditions: Homo sapiens, A-375, 72 h; read-out: IC50; in short: as §2
A-375 [20] = experiment: Induction of apoptosis in human A375 cells assessed as early apoptotic cells at 5 uM after 12 hrs by annexinV-FITC/propidium iodide staining based flow cytometric analysis (reference value: 0.87%); assay type: functional
A-375 [21] = experiment: Induction of cell cycle arrest in human A375 cells assessed as accumulation at G1 phase at 2.5 uM after 24 hrs by propidium iodide staining based flow cytometric analysis (reference value: 52.65%); assay type: functional
[22] = Inhibition of PDK (unknown origin) using RYHGHSMSDP as substrate after 30 mins by Kinase-Glo luminescent assay; set-up: species or system Homo sapiens
HCT-116 = experiment: Antiproliferative activity against human HCT-116 cells assessed as growth inhibition after 72 hrs by MTT assay; assay type: functional, cell-based; conditions: Homo sapiens, HCT-116, 72 h; read-out: IC50; in short: as §2

IC50 (MCF7 [17]): 2400 nM | IC50 (A-375 [19]): 1100 nM | EC50 [22]: 90 nM | IC50 (HCT-116): 2100 nM
SMILES: CC(C)(CO)c1ccc(Nc2ccc(C(=O)C(Cl)Cl)cc2[N+](=O)[O-])cc1
inhibition (A-375 [1]): Active | Activity (A-375 [2]): 38.81% | viability at 1 µM (A-375 [3]): 81.9% | Activity (A-375 [4]): 9.64% | Activity (A-375 [5]): 66.86% | Activity (A-375 [6]): 6.88% | Activity (A-375 [7]): 8.5% | viability at 2.5 µM (A-375 [8]): 68.9% | inhibition of growth at 1 µM (MCF7 [9]): 38.9% | Activity (A-375 [10]): Active | inhibition (A-375 [11]): Active | Activity (A-375 [12]): 5.71% | inhibition of growth at 10 µM (A549 [13]): 98.6% | Activity [14]: Non-Toxic | Activity (A-375 [15]): Dose-dependent effect | Activity (A-375 [16]): Active | IC50 (L02): 14.4 µM | inhibition of growth at 1 µM (A549 [18]): 29.4% | Activity (A-375 [20]): 8.7% | Activity (A-375 [21]): 60.75%

Reference: ChEMBL document CHEMBL4732185, “Synthesis, biological evaluation and structure-activity relationship of novel dichloroacetophenones targeting pyruvate dehydrogenase kinases with potent anticancer activity” (Eur J Med Chem, 2021)
